Experimental data: ChEMBL document CHEMBL1128723, “Orally bioavailable benzisothiazolone inhibitors of human leukocyte elastase” (J Med Chem, 1995)

Columns and labels:
[1] = Human tissue stability for the compound was determined by its half life time period in human liver; assay type: ADME, organism-based
Method in brief: (§1)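 Liver S9 was prepared by homogenizing in 50 mM Na/K phosphate/KCl buffer and spinning at 9000g for 20 min. S9 was used at 8 mg/mL protein with an NADPH-generating system and preincubated 5 min at 37 °C. Compound was added from DMSO at 100 μM starting concentration and incubated at 37 °C. Parent disappearance was followed by RP-HPLC over time to give the half-life.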

[2] = Maximum plasma concentration in Beagle dogs at oral dose of 20 mg/kg and an intravenous dose of 5 mg/kg was administered; assay type: ADME, organism-based, Canis lupus familiaris; settings: dog
Method in brief: (§2)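 Fasted rats, beagle dogs or cynomolgus monkeys were dosed orally at 20 mg/kg (one compound at 10 mg/kg) or iv at 5 mg/kg. Vehicles were mainly 0.05% lactic acid in water (oral) or 5% dextrose/0.05% lactic acid (iv). Blood was drawn at intervals, extracted with toluene/hexane (9:1) containing internal standard, and parent quantified by reverse-phase HPLC.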

[3] = Human tissue stability for the compound was determined by its half life time period in human blood; assay type: ADME, organism-based
[4] = Compound was tested for plasma concentration in Beagle dogs at oral dose of 20 mg/kg and an intravenous dose of 5 mg/kg was administered; assay type: ADME, organism-based, Canis lupus familiaris; settings: dog; method in brief: as §2
[5] = Oral bioavailability in Beagle dogs at oral dose of 20 mg/kg and an intravenous dose of 5 mg/kg was administered; assay type: ADME, organism-based, Canis lupus familiaris; settings: dog, in vivo, read-out: BA; method in brief: as §2
Neutrophil elastase = biological target: T1, Neutrophil elastase (Homo sapiens, UniProt P08246); experiment: Potency of inhibition against human leukocyte elastase (HLE) expressed as an apparent binding constant
T1 sequence (P08246 whole entry): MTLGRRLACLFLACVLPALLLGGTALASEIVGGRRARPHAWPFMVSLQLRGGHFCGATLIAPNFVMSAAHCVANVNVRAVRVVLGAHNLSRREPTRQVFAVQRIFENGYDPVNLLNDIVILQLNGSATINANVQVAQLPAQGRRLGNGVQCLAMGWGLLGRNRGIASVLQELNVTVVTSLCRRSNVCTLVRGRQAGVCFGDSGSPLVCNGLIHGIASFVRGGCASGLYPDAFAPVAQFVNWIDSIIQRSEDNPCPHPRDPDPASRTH

[6] = Human tissue stability for the compound was determined by its half life time period in human jejunum; assay type: ADME, organism-based
Method in brief: (§3)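 Jejunum (fresh-frozen animal tissue or unused human transplant tissue) was homogenized in pH 7.2 modified Ringer's buffer, spun at 9000g, and the supernatant kept. Compound was added from DMSO at 100 μM starting concentration and incubated at 37 °C, sampled at intervals. Samples were acetonitrile-quenched and parent measured by RP-HPLC to give the half-life.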

Cricetinae gen. sp. [7] = experiment: Inhibitory activity was determined against HLE-induced hamster hemorrhage model by intravenous administration at a dose of 1 mg/kg; assay type: functional, Cricetulus griseus
Cricetinae gen. sp. [8] = experiment: Effective dose required for the inhibition of human leukocyte elastase in the HLE-induced hamster hemorrhage model.; assay type: functional, Cricetulus griseus
[9] = Compound was tested for the half life time period in dog liver S9; assay type: ADME, Canis lupus familiaris, S9 fraction; method in brief: as §1
[10] = Compound was tested for half life time period in hamster liver S9; assay type: ADME, S9 fraction; settings: cricetinae; method in brief: as §1
[11] = Compound was tested for half life time period in hamster jejunum; assay type: ADME, organism-based; settings: cricetinae; method in brief: as §3
[12] = Compound was tested for in vivo bioavailability in rat; assay type: ADME, organism-based; settings: read-out: Bioavailabiility; method in brief: as §2
[13] = Compound was tested for the half life time period in rat jejunum; assay type: ADME, organism-based; method in brief: as §3
[14] = Compound was tested for in vivo bioavailability in dog; assay type: ADME, organism-based, Canis lupus familiaris; settings: read-out: Bioavailabiility; method in brief: as §2
[15] = Compound was tested for half life time period in hamster blood; assay type: ADME, organism-based; settings: cricetinae
Method in brief: (§4)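 Fresh heparinized blood from rats, hamsters, beagle dogs and cynomolgus monkeys was used within 4 h of collection. Compound was added from DMSO to a starting concentration of 100 μM and incubated at 37 °C with sampling at intervals. Samples were quenched with acetonitrile/TFA and the supernatant assayed by reverse-phase HPLC for loss of parent, giving the half-life. Control incubations were run with each assay.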

[16] = Compound was tested for the half life time period in monkey jejunum; assay type: ADME, tissue-based; settings: simiiformes; method in brief: as §3
[17] = Compound was tested for the half life time period in rat blood; assay type: ADME, organism-based; method in brief: as §4
[18] = Compound was tested for the half life time period in dog jejunum; assay type: ADME, organism-based, Canis lupus familiaris; method in brief: as §3
[19] = Compound was tested for the half life time period in monkey blood; assay type: ADME, tissue-based; settings: simiiformes; method in brief: as §4
[20] = Compound was tested for in vivo bioavailability in monkey; assay type: ADME, organism-based; settings: simiiformes, read-out: Bioavailabiility; method in brief: as §2
[21] = Compound was tested for the half life time period in rat liver S9; assay type: ADME, S9 fraction; method in brief: as §1
[22] = Compound was tested for the half life time period in monkey liver S9; assay type: ADME, subcellular, S9 fraction; settings: simiiformes; method in brief: as §1
[23] = Compound was tested for the half life time period in dog blood; assay type: ADME, organism-based, Canis lupus familiaris; method in brief: as §4
[24] = Compound was tested for in vivo bioavailability in hamsters; assay type: ADME, organism-based; settings: cricetinae, read-out: Bioavailabiility
Cricetinae gen. sp. [25] = experiment: Compound was tested for effective dose required for the inhibition of human leukocyte elastase in the HLE-induced hamster hemorrhage model; assay type: functional, Cricetulus griseus

SMILES	half-life [1]	Cmax [2]	half-life [3]	half-life [4]	bioavailability [5]	Ki (Neutrophil elastase)	half-life [6]	also measured
CC(C)c1cccc2c1C(=O)N(COC(=O)c1c(Cl)ccc(OCCN3CCOCC3)c1Cl)S2(=O)=O	4.9 min	–	20 min	–	–	8 pM	13 min	inhibition in vivo at 1 mg/kg (Cricetinae gen. sp. [7]): 87%
O=C1c2ccccc2S(=O)(=O)N1CSc1nnnn1-c1ccccc1	–	–	< 5 min	–	–	–	–	–
COc1cc(C(C)C)c2c(c1)S(=O)(=O)N(COC(=O)c1c(Cl)ccc(OCCN3CCCC3)c1Cl)C2=O	110 min	325 ng/mL	110 min	432 min	46%	14 pM	218 min	ED50 (Cricetinae gen. sp. [8]): 1 mg/kg
COc1cc(C(C)C)c2c(c1)S(=O)(=O)N(COC(=O)c1c(Cl)ccc(OCC(=O)O)c1Cl)C2=O	–	–	< 15 min	–	–	11 pM	–	–
COc1cc(C(C)C)c2c(c1)S(=O)(=O)N(COC(=O)c1c(Cl)ccc(OCCN3CCOCC3)c1Cl)C2=O	37.3 min	1200 ng/mL	36 min	137 min	21%	13 pM	170 min	half-life [9]: 30.2 min; half-life [10]: < 5 min; half-life [11]: 1.3 min; bioavailability [12]: 1%; half-life [13]: 60.8 min; bioavailability [14]: 21%; half-life [15]: 259 min; half-life [16]: 32.3 min; half-life [17]: 6 min; half-life [18]: 394 min; half-life [19]: 57.2 min; bioavailability [20]: < 1%; half-life [21]: 12.4 min; half-life [22]: 2.9 min; half-life [23]: 90 min; bioavailability [24]: < 3%; ED50 (Cricetinae gen. sp. [25]): 3 mg/kg

More lines, main results first:

half-life [1]	Cmax [2]	half-life [3]	half-life [4]	bioavailability [5]	Ki (Neutrophil elastase)	half-life [6]	SMILES	also measured
28.9 min	390 ng/mL	90 min	78 min	21%	11 pM	99 min	COc1cc(C(C)C)c2c(c1)S(=O)(=O)N(COC(=O)c1c(Cl)ccc(S(=O)(=O)N3CCN(C)CC3)c1Cl)C2=O	–
40.2 min	220 ng/mL	> 1200 min	23 min	8%	200 pM	113 min	CC(C)c1cc(O)cc2c1C(=O)N(COC(=O)c1c(Cl)ccc(S(=O)(=O)N3CCN(C)CC3)c1Cl)S2(=O)=O	–
23.9 min	300 ng/mL	130 min	74 min	14%	13 pM	80 min	COc1cc(C(C)C)c2c(c1)S(=O)(=O)N(COC(=O)c1c(Cl)ccc(S(=O)(=O)N(C)CCN(C)C)c1Cl)C2=O	–
